# From paper PMC5312682 (Journal of neurochemistry, 2017)
# Columns and labels:
# Aβ = Aβ pathology; assay type: in vivo, mouse; settings: APP^Lond/Swe+ mice, 10 mg/kg/d chronic
# How it was run: (§1)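 After behavioural testing at the end of chronic daily SC dosing, APPLond/Swe+ and WT mice were perfused with PBS and brains collected. Brains were bisected sagittally: one half was frozen at −80°C, and the other was fixed overnight in 4% formalin, then kept at 4°C in 30% sucrose until processing.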
# [1] = test system: Thy1-hAPP^Lond/Swe+ mice and WT littermates; test: Morris Water Maze; assay type: in vivo, mouse
# How it was run: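 Dose-response cohort: APPLond/Swe+ and WT littermates aged 6.7 months, given 3, 10 or 30 mg/kg SC daily for 60 days (n=4–5 per group). MWM started after 35 days of dosing, with hidden-platform learning followed by reversal-learning hidden-platform trials. Mice floating extensively or unable to swim were excluded. Analysis used repeated-measures ANOVA with Dunnett's or one-way ANOVA with Fisher's LSD; mean ±SEM.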
# [2] = test system: Thy1-hAPP^Lond/Swe+ mice and WT littermates; test: Sociability / social discrimination test; assay type: in vivo, mouse; settings: for sociability test: preference mouse cup vs empty cup: 10 mg/kg/d SC, after 35 days of dosing
# How it was run: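 APPLond/Swe+ and WT littermates dosed SC daily in late afternoon; on test days, dosing followed testing. Chronic study: 10 mg/kg for 64 days from 4.5 months; sociability measured as exploration of a cup holding a C57Bl/6 mouse vs an empty cup. Dose-response study: 3, 10 or 30 mg/kg from 6.7 months; social discrimination of novel vs familiar mouse after 30 days of dosing, by t-test.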
# [3] = test system: Thy1-hAPP^Lond/Swe+ mice and WT littermates; test: Y-maze test; assay type: in vivo, mouse
# How it was run: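 Y-maze spontaneous alternation and total arm entries in APPLond/Swe+ and WT littermates dosed SC daily, tested during the active cycle in balanced morning and afternoon sessions. Chronic study: 10 mg/kg, tested after 50 days of dosing. Dose-response study: 3, 10 or 30 mg/kg for 60 days. Alternation was compared with a 50% theoretical mean by one-sample t-test; mean ±SEM.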
# [4] = biological target: CNS-relevant targets, including opioid, adrenergic, nACR, mAChR, and NMDA receptors, neurotransmitter transporters and ion channels; test: Off-target binding, CNS-relevant targets; settings: read-out: off-target affinity Ki; most CNS-relevant targets; Supplemental table 2
# IL1β = test: qRT-PCR of inflammatory markers in cortical tissue; assay type: in vivo, mouse; settings: APP^Lond/Swe+ mice, dose-response cohort
# [5] = test system: human SK-N-SH neuroblastoma cells; test: Intracellular calcium assay; assay type: cell-based; settings: for calcium response: compound alone
# synaptophysin, iba1 = test: Synaptophysin and iba1 immunohistochemistry in brain; assay type: in vivo, mouse
# How it was run: as §1
# [6] = test system: Thy1-hAPP^Lond/Swe+ mice and WT littermates; assay type: in vivo, mouse
# How it was run: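 APPLond/Swe+ and WT littermates, single-housed on a reverse light cycle, balanced for body weight and pre-dose locomotor activity. Dosing was 10 mg/kg SC once daily in late afternoon for 64 days, started at 4.5 months of age. Activity chamber was run first in the behavioural battery, during the active cycle. After behavioural testing, blood and organs were collected at sacrifice for blood chemistry and histopathology.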
# Sig2R = settings: read-out: Ki Sig2R; ref Sahn et al. 2016; cited from earlier work
# PK study in mice = assay type: in vivo, C57Bl/6J mice; settings: mouse; for bioavailability: AUC(0-3h) vs intravenous
# [7] = test system: transgenic SC_APP C. elegans; test: C. elegans neurotoxicity assay; assay type: in vivo
# microglia = settings: induced by fragments of amyloid beta; ref Behensky et al. 2013; cited from earlier work
# [8] = test system: neural progenitor cells derived from adult rat brain; settings: ref Liu et al. 2009; cited from earlier work
compound,measurement,setting,value
CN1CCN(c2ccc3c(c2)[C@H]2C[C@@H]3CCN2C(=O)OCc2ccccc2)CC1 [SAS-0132],"intracellular Aβ immunoreactivity (cortex, hippocampus, amygdala)",Aβ,does not affect levels of intracellular Aβ
same,soluble and insoluble Aβ40 and Aβ42 (ELISA) vs vehicle,Aβ,no significant difference
same,MWM hidden platform learning phase,[1]; APP^Lond/Swe+ mice,had no effect on the cognitive functions
same,MWM reversal learning trials,[1]; APP^Lond/Swe+ mice,no significant effects of SAS-0132 treatment
same,MWM reversal learning probe trial: target quadrant preference,"[1]; APP^Lond/Swe+ mice, 10 mg/kg",showed target quadrant preference
same,MWM reversal learning: escape latency vs vehicle,"[1]; APP^Lond/Swe+ mice, 3 and 10 mg/kg",non-significant decreased escape latency
same,MWM probe trial: target quadrant preference,"[1]; WT mice, 3 mg/kg",showed a clear preference for the target quadrant
same,MWM reversal probe trial: target quadrant preference,"[1]; WT mice, 3 mg/kg",all WT groups showed target quadrant preference with the exception of the 3 mg/kg dose group
same,MWM hidden platform learning: escape latency,"[1]; WT mice, 3 and 30 mg/kg, started after 35 days of dosing",found the escape platform faster than the vehicle-treated WT mice
same,MWM reversal learning day 2: escape latency,"[1]; WT mice, 10 and 30 mg/kg",found the escape platform faster than WT mice treated with vehicle
same,MWM reversal learning probe trial: target quadrant preference,"[1]; WT mice, 10 and 30 mg/kg",demonstrated recall and showed target quadrant preference
same,sociability test: preference mouse cup vs empty cup,"[2]; APP^Lond/Swe+ mice, p < 0.05",showed a distinct preference for the cup containing a mouse over the empty cup
same,sociability test: preference mouse cup vs empty cup,[2]; WT mice,not significantly altered
same,sociability,"[2]; dose-response study, 30 mg/kg",did not impair sociability
same,social discrimination: novel vs familiar mouse,"[2]; dose-response study, APP^Lond/Swe+ mice, 3 mg/kg",showed a significant preference for a novel mouse over a familiar one
same,Y-maze total arm entries,"[3]; WT and APP^Lond/Swe+ mice, 10 mg/kg/d, chronic daily dosing study",not different among the four groups
same,Y-maze spontaneous alternation,"[3]; dose-response study, WT and APP^Lond/Swe+ mice, 30 mg/kg",showed impaired spontaneous alternation behavior
same,Y-maze spontaneous alternation,"[3]; dose-response study, WT mice, 30 mg/kg",showed impaired alternation behavior
same,Y-maze spontaneous alternation,"[3]; dose-response study, WT mice, 3 and 10 mg/kg",did not affect their performance
same,Y-maze total arm entries,"[3]; dose-response study, all groups",not different among groups
same,Ki,[4],0.5 to 10 µM
same,IL1β mRNA expression,IL1β,decreased the expression of the inflammatory cytokine IL1β
same,effects on intracellular Ca2+ compared with DKR-1051,[5]; 100 µM,weaker than the effects of DKR-1051
same,effect on calcium response induced by DKR-1051 (100 µM),"[5]; SAS-0132 applied before DKR-1051, lower concentrations (0.1-30 µM)",significantly attenuated the DKR-0151-induced calcium response
same,calcium response,[5]; 100 µM,significant increases in intracellular Ca^2+
same,calcium response,[5]; concentrations up to 30 µM,fails to produce a significant calcium response
same,"synaptophysin immunoreactivity, CA3 (synapse loss)","synaptophysin, iba1; APP^Lond/Swe+ mice, 10 mg/kg/d chronic",did not alter the extent of synapse loss
same,iba1 immunoreactivity,"synaptophysin, iba1; WT or APP^Lond/Swe+ mice, chronic daily dosing study",no drug-related effects
same,blood chemistry and histopathology,"[6]; WT mice, 10 mg/kg/d for 64 days, Supplemental tables 3-4",no signs of SAS- 0132 induced toxicity
same,locomotor activity in activity chamber vs vehicle,[6]; after 24 days of treatment,not significantly different
same,general health of treated animals,"[6]; both chronic daily dosing studies, 3-30 mg/kg/d, 60-64 days",remained healthy and exhibited no detectable abnormalities
same,Ki,Sig2R,90 nM
same,plasma levels,"PK study in mice; 10 mg/kg IV, SC and PO, up to 3 h post-administration",Detectable levels
same,bioavailability,PK study in mice; 10 mg/kg oral,7%
same,brain concentration,"PK study in mice; 10 mg/kg subcutaneous, 3 h post-administration",3.8 µM
same,bioavailability,PK study in mice; 10 mg/kg subcutaneous,45%
same,concentration in brain homogenates,PK study in mice; 24 h after single 10 mg/kg subcutaneous injection,1.6 ng/g
same,neurodegeneration of VC4 and VC5 neurons vs vehicle,"[7]; 200 µM, 5-day treatment, day 5 of adulthood, SC_APP worms, p < 0.01",decreased neurodegeneration
same,neuroprotection in animals with vem-1 (PGRMC1) knocked-down by RNAi,"[7]; 200 µM, SC_APP worms, vem-1 RNAi co-treatment",provided no further neuroprotection
same,functional classification at Sig2R/PGRMC1,[7]; from C. elegans data compared with vem-1 null mutations,Sig2R/PGRMC1 antagonists
CCOc1ccc2nc(SCCN3CCOCC3)[nH]c2c1 [afobazole],neurotoxic microglia stimulation and apoptosis,microglia,reduces neurotoxic microglia stimulation and apoptosis
CC(=O)[C@H]1CC[C@H]2[C@@H]3CCC4=CC(=O)CC[C@]4(C)[C@H]3CC[C@]12C [progesterone],neurogenic and neuroprotective effects,[8],exerts neurogenic and neuroprotective effects
